Compound activity (PubChem BioAssay)
Beta2AR agonist = activates human beta-2 adrenergic receptor causing internalization; response, % (no concentration beside the values); AID 504454; P07550; Am2.2-beta2AR cells, FAP receptor internalization, flow cytometry; hit rate 0.43% among 340,000;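 active means response above a set limit, near 3 SD of response in nonfluorescent compounds, cut at about 42% in these data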
Target sequence (P07550 whole entry, looked up): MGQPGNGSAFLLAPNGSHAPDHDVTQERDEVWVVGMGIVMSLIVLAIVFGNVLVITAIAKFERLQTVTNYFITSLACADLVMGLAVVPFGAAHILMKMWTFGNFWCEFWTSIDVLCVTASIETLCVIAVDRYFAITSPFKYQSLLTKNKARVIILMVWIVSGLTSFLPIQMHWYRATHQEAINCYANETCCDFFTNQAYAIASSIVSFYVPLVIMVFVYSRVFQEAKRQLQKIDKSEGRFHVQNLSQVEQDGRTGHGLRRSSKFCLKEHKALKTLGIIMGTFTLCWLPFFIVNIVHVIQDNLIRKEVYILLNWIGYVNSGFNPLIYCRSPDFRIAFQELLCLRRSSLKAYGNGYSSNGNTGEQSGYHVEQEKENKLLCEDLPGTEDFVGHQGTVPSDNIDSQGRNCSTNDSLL
CHOP UPR activ = activators of apoptotic arm of unfolded protein response (CHOP). CHO-CHOP luciferase reporter, UPR activation, luminescence; percent of tunicamycin response over DMSO baseline. activation, % at 10 µM. hit rate 0.34% among 330,000. AID 449763;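 active means at 10 µM dose, activation of 40% or more, normalized to positive control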;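 further: 100% = tunicamycin at 10 µg/mL and 0% = DMSO alone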
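Test system: CHO CHOP reporter cells. Input: 500 CHO-CHOP cells per well. Medium: F12 with 10% FBS. Technique: luciferase luminescence. Measure: percent activation relative to tunicamycin control. Dosing: 10 µM compound, 0.5% DMSO. Timing: 16-18 h cell attachment, then 6 h compound exposure, 37 °C.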
T cell modulator = T cell immune modulation candidate; 2C CD8+ T cell-vesicle binding, flow cytometry; stronger effect = lower value; response (vesicle binding), % at 7 µM; hit rate 0.068% among 330,000; AID 2052;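 active means response, share of CD8 T cells binding vesicles, and their 90th percentile fluorescence all below set limits, cut at about 80% in these data, passing the limit was not always enough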;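 further: values below 100% mean blocked vesicle binding to the CD8+ T cells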
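Assay system – 2C mouse CD8+ T cells · Also added – QL9-loaded Drosophila micro-vesicles · Timing – Cell–vesicle co-incubation 1.5 h at 37 °C, staining 20 min on ice · Signal – flow cytometry of vesicle-bound cells · Measure – percent CD8+ FL2 mean versus row control · Controls – Peptide-free naked vesicles (low) and QL9 vesicles with 0.7% DMSO vehicle (high)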
XBP1 UPR activ = adaptive UPR (XBP1) activation. CHO-XBP1 luciferase reporter, IRE1-XBP1 UPR activation, luminescence; percent of tunicamycin response, DMSO as zero. hit rate 0.33% among 330,000. AID 463104. activation, % at 20 µM;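 active means versus positive control, 20 µM dose yields 30% or more activation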;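 further: 100% = tunicamycin at 10 µg/mL and 0% = DMSO only wells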
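Material: CHO cell line with stable XBP1 luciferase reporter; buffer or medium: F12 medium containing 10% fetal bovine serum; compound: single point, 20 µM final compound, 1% DMSO; incubation: 6 h treatment, 37 °C; measured by: glow luminescence from Steady-Glo reagent; evaluation: activation, % of tunicamycin; control set: tunicamycin high, DMSO low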
Beta2AR ag CP1 = agonists of human beta-2 adrenergic receptor; shares compounds with Beta2AR agonist; Am2.2-beta2AR cells, FAP surface receptor, flow cytometry; stronger effect = lower value; percent response (surface receptor), % at 10 µM; hit rate 25% among 1,100;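 active means surface receptor percent response at or below 58%, roughly 3 SD from nonfluorescent compounds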
FAP fluor counter = counter-screen for beta-2AR agonists: fluorescence in Am2.2 cells; shares compounds with Beta2AR agonist; FAP fluorogen flow cytometry, fluorescence counterscreen; stronger effect = lower value; calls only at 10 µM; 1,100 tested, under 10 active; AID 588765;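 active means percent response below a set limit in fluorescence channel 1 and below 50% in channel 8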
Numbers without * were called inactive; i = inactive; x = no result given. Rows were chosen to be rich in hits. Some 1% of all compounds tested hit in one or more screens of this group.

SMILES	Beta2AR agonist	CHOP UPR activ	T cell modulator	XBP1 UPR activ	Beta2AR ag CP1	FAP fluor counter
CCOCCCn1c(=N)c(C(N)=S)cc2c(=O)n3cccc(C)c3nc21	-5	1	294	5	x	x
Cc1ccc(S(=O)(=O)N(Cc2cccnc2)Cc2cc3ccccc3[nH]c2=O)cc1	-11	-1	137	-6	154	i
O=C(Nc1nncs1)c1ccc(F)c(S(=O)(=O)N2CCCCC2)c1	-3	0	x	-2	x	x
CCOC(=O)CS(=O)(=O)CC(=O)Nc1ccc([N+](=O)[O-])cc1OC	86*	1	316	-2	90	i
O=C(CN1CCOCC1)N1CCN(c2nnc(-c3ccccc3)c3ccccc23)CC1	69*	0	174	-2	59	i
COc1ccccc1-c1cc(C(F)(F)F)nc(S(=O)(=O)CCCC(=O)NC(C)C)n1	98*	21	469	-7	54*	i
O=C(Nc1ccccn1)c1ccc([N+](=O)[O-])o1	-4	0	682	1	x	x
C=CCN1C(=O)c2ccc(C(=O)OCC(=O)N(CC)C3CCS(=O)(=O)C3)cc2C1=O (stereo unspecified)	15	0	452	-3	x	x
COc1ccc(C(=O)Nc2ccc3oc(-c4cccc(F)c4)nc3c2)cc1OC	9	0	638	-1	x	x
CCOC(=O)c1c(-c2ccccc2)oc2ccc(O)c(CN3CCCC3)c12	95*	-1	705	5	106	i
CN(C)c1nc(=NCc2ccco2)ss1	12	x	57	x	111	i
CCCCn1c(=O)[nH]c(=O)c2c1nc(-c1ccc(OC)c(Br)c1)n2CC(C)C	-5	1	383	3	x	x
O=C(C1CCN(S(=O)(=O)c2cccc3cccnc23)CC1)N1CCN(C2CCCC2)CC1	-8	-1	392	4	x	x
CSc1ccccc1C(=O)Nc1ccc(S(=O)(=O)NC2=NCCCCC2)cc1	-6	0	429	-3	x	x
COc1ccc(C(=O)NCCCN2CCN(CCCNC(=O)c3ccc(OC)c(OC)c3)CC2)cc1OC	1	-1	x	-1	100	i
O=[N+]([O-])c1cc(S(=O)(=O)C(F)(F)F)ccc1Sc1nc2ccccc2s1	45*	20	390	-14	73	i
CCOC(=O)[C@H](CCc1ccccc1)N[C@@H](C)C(=O)N1CCC[C@@H]1C(=O)O	-9	-1	500	-6	x	x
CCCN1CCC(Oc2cccc(C(=O)NCCc3ccccc3)c2)CC1	-5	7	520	2	x	x
CC(/C=N/NC(=O)c1cc(-c2cccs2)[nH]n1)=C\c1ccccc1	-1	0	189	7	x	x
CCNc1nc(NCC)n2c(SCC(=O)NCC3CCCCC3)nnc2n1	0	-3	170	-2	x	x
COc1ccc(C(=O)NCC(c2ccco2)N2CCc3ccccc32)cc1 (stereo unspecified)	54*	1	283	5	91	i
Cc1ccc2[nH]cc(CCNC(=O)c3ccco3)c2c1	-7	0	125	0	x	x
O=C(Nc1ccc(NC(=O)c2cccs2)cc1)c1cccs1	-10	4	224	7	x	x
O=C(N[C@@H](Cc1ccccc1)C(=O)OCc1ccccc1)c1nc[nH]c1C(=O)NCc1ccccc1	63*	-1	253	-1	106	i
COC(=O)c1ccc(COc2ccccc2/C=N/Nc2cccc(C(=O)O)c2)cc1	2	x	x	x	x	x
SMILES	Beta2AR agonist	CHOP UPR activ	T cell modulator	XBP1 UPR activ	Beta2AR ag CP1	FAP fluor counter
CC(C)N1C(=O)/C(=C/c2nc3ccccc3c(=O)n2-c2ccccc2)c2ccccc21	47*	5	134	11	82	i
COc1ccc(/C=N/N2C(=O)CSC2=S)cc1	-1	-2	187	-2	x	x
CCOc1c(Cl)cc(CNCC(O)c2ccccc2)cc1OC (stereo unspecified)	11	-1	361	1	117	i
CCOC(=O)c1[nH]ncc1CN1CCCC(C(=O)c2ccc(OC)c(OC)c2)C1 (stereo unspecified)	47*	0	121	0	82	i
COC(=O)c1ccc2c(=O)[nH]c(CSc3nc(-c4ccc(F)cc4)cs3)nc2c1	64*	0	78*	0	106	i
COc1ccc(N2CCN(CCCNC(=O)CC3Oc4ccc(C)cc4NC3=O)CC2)cc1 (stereo unspecified)	1	2	314	-1	x	x
Cc1ccc2c(c1)c1c(n2CC(O)CNC2CCCCC2)CCCC1 (stereo unspecified)	53*	4	168	11	112	i
CCN(CC)S(=O)(=O)c1ccc(NC(=O)C2CC(=O)N(c3ccc4c(c3)OCCO4)C2)cc1 (stereo unspecified)	2	x	x	x	x	x
O=C(NCCc1ccccc1)C1CCC(=O)N(Cc2ccc(Cl)cc2)C1 (stereo unspecified)	14	-1	294	-4	x	x
Cc1ccc2c(c1)c1ncnc(N3CCOCC3)c1n2C	-4	2	233	3	x	x
CCOC(=O)c1ccc(NC(=S)NNC(C)(C)C)cc1	-4	3	264	0	95	i
CC(=O)n1cc(N(C(=O)CCl)c2ccccc2)c2ccccc21	-12	-3	425	-7	x	x
Cc1ccc(-c2nnc(SCC(=O)N/N=C/c3ccccc3C(=O)O)n2-c2ccccc2)cc1	x	2	228	-5	x	x
O=c1oc(-c2cccnc2)nc2ccccc12	-1	1	252	-1	x	x
CNCCCC12CCC(c3ccccc31)c1ccccc12	29	0	638	-4	95	i
Cc1ccc(C)c(S(=O)(=O)/N=C2\C=C(NS(=O)(=O)c3ccccc3)C(=O)c3ccccc32)c1	40	3	182	-3	x	x
COc1cc(C(=O)Nc2nc3ccccc3s2)ccc1OCc1c(C)noc1C	53*	1	465	4	108	i
O=C(CN(C(=O)CNS(=O)(=O)c1ccc(F)cc1)c1ccccc1F)NCc1ccco1	-1	-1	182	-6	x	x
C=CCc1cc(Cl)ccc1OCCCNC(C)C	62*	2	292	2	98	i
O=[N+]([O-])c1ccc(-[n+]2ccc3ccccc3c2)c([N+](=O)[O-])c1	47*	-5	254	-7	40*	i
Cc1ccc(S(=O)(=O)c2ccc([N+](=O)[O-])cn2)cc1	65*	-10	178	-9	73	i
O=C(Nc1ccc(S(=O)(=O)Nc2nccs2)cc1)c1cccc(N2C(=O)c3ccccc3C2=O)c1	2	-2	200	-3	108	i
O=C(NCCCN1CCN(CCCNC(=O)c2ccc3c(c2)OCO3)CC1)c1ccc2c(c1)OCO2	-1	0	261	0	103	i
COC(=O)c1ccc(C(NC(=O)OCc2ccccc2)/C(C)=C/[C@@H](C)C(=O)NCc2ccc(-c3ccccc3)cc2)cc1 (stereo partly specified)	2	1	253	0	x	x
CC(C)Oc1ccc(/C=N/NC(N)=S)cc1	-5	3	235	2	92	i
